# Screening data from PubChem.
# In the library only some 6.6% were active in any assay of this set; here they are far more common.
# M1 agonist = M1 muscarinic receptor agonists, primary screen, CHO-M1 cells, Fluo-4 calcium, agonist mode; actives 3% (n = 64,000); B-score at 10 µM; Fluo-4 calcium fluorescence; active compounds read high;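 active = fluorescence rise, raw or as B-score row- and column-corrected plate score, outside the 99.7% band of its plate's samples, either direction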
# HEK293 NFkB inh = inhibitors of PMA/ionomycin-induced NF-kB reporter, primary screen, antigen receptor NF-kB inhibitor project, cell-based, HEK-293 luciferase reporter, luminescence; HEK-293 NF-kB luciferase reporter; inhibition, % at 3 µM; actives 0.21% (n = 62,000); AID 465, 2006;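 active = inhibition above the mean of all tested compounds plus 3 SD, cut at about 40% in these data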;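 note: 0% = stimulated DMSO wells and 100% = 10 µM reference inhibitor 5653914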
#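 Material: HEK-293 cells with stable firefly luciferase reporter driven by four HIV NF-kB elements / Also added: PMA plus ionomycin mix as NF-kB-activating stimulus / Compound dosing: 3 µM once, 0.30% DMSO / Times: 1 h pretreatment, 16 h stimulation, 37 °C / Signal: luminescence / Evaluation: per-plate % inhibition versus controls / Benchmarks: DMSO and 10 µM reference inhibitor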
# Her2 expr inh = inhibitors of Her2 protein expression, primary screen, SKBR-3 cells, AlphaScreen, 66K library | actives 0.69% (n = 65,000) | Receptor tyrosine-protein kinase erbB-2 (Homo sapiens), P04626 | SKBR-3 HER2 protein level, 18-24 h; active compounds read low | AID 645, 2007 | HER2 level % of control, % at 10 µM;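 active = HER2 level under 5% of the carrier-only control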;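 note: 100% = DMSO carrier and 0% = 500 nM PU-H71 HSP90 inhibitor; lower value means stronger loss of Her2 protein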
# BAP1 block = inhibitors of BAP1 deubiquitinase, primary screen, biochemical, Ub-AMC fluorescence, kinetic; Ubiquitin carboxyl-terminal hydrolase BAP1 (Homo sapiens), Q92560; recombinant BAP1, Ub-AMC hydrolysis fluorescence kinetic; active compounds read low; calls only at 20 µM; actives 0.48% (n = 72,000);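 active = activity remaining at or below 50% of control, provided the compound also passes the data quality filters; inactive = the rest, including low values that fail the filters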;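 note: 100% = DMSO wells rate and 0% = substrate alone blank rate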
# M1 antagonist = antagonists of rat M1 muscarinic receptor; B-score at 10 µM; Muscarinic acetylcholine receptor M1 (Rattus norvegicus), P08482; CHO-M1 cells, Fluo-4 calcium, ACh EC80 antagonist mode; active compounds read low; actives 3.4% (n = 64,000);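 active = calcium fluorescence response, raw or row-and-column corrected B-score, differing from the plate sample mean either way at a set confidence level, mostly lower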
# Target sequence (P08482 whole entry, looked up): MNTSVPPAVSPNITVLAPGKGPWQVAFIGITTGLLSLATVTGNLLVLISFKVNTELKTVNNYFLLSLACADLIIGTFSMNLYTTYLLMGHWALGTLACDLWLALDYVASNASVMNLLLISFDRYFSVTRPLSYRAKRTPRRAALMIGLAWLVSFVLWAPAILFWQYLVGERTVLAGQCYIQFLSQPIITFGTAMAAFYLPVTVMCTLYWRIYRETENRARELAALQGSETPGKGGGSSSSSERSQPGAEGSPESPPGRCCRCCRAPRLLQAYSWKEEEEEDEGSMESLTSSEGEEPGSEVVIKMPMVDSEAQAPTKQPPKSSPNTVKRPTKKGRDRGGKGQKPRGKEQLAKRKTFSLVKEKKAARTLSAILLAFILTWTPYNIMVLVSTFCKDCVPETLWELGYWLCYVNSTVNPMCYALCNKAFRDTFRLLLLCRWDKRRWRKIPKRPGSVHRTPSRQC
# JNK3 blocker = JNK3 kinase activity inhibitors, primary screen, biochemical, human, purified enzyme; Mitogen-activated protein kinase 10 (Homo sapiens), P53779; actives 0.61% (n = 60,000); HTS; inhibition, % at 8 µM; AID 746, 2007; in the data active = inhibition above about 17%;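 note: 0% = DMSO and 100% = reference inhibitor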
# M1 antag confirm = rat M1 muscarinic receptor antagonists, confirmation, CHO cells, Fluo-4 calcium, duplicate; ACh EC80 antagonism; active compounds read low; actives 43% (n = 1,700); calcium response (max-min fluorescence) at 10 µM; shares compounds with M1 antagonist;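 active = calcium response below the same-plate mean of wells given acetylcholine alone at its 80%-effect dose, minus 3 SD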;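 note: raw fluorescence intensity difference in arbitrary instrument units and not normalized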
# mGluR4 antag = human mGluR4 response to M1 antagonist hits, M1 allosteric modulator project, cell-based, antagonist mode, secondary assay 1 | shares compounds with M1 antagonist | CHO-mGluR4 calcium flux, Fluo-4 fluorescence, glutamate EC80; active compounds read low | fluorescence response (max-min) at 10 µM | actives 0.9% (n = 1,700) | AID 678, 2007;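 active = fluorescence response below the plate's average for near-maximal glutamate wells, less 3 SD of those wells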;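 note: raw unnormalized fluorescence span taken in the window right after glutamate addition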
# * marks the source's active call; other numbers are inactive results; i = inactive; . = no result shown.
SMILES,M1 agonist,HEK293 NFkB inh,Her2 expr inh,BAP1 block,M1 antagonist,JNK3 blocker,M1 antag confirm,mGluR4 antag
CC(C)(C)c1ccccc1OCC(=O)NC(c1ccccc1)c1ccccc1,.,.,.,i,.,.,.,.
Cc1nc(N2CCN(C(=O)c3ccco3)CC2)c2c3c(sc2n1)CCC3,2.41,10.7,92.9,.,-3.14*,.,493,217
Cc1ccc2nc(-c3ccccc3)cc(C(=O)Nc3ccccc3Cl)c2c1,.,.,.,i,.,.,.,.
Clc1ccccc1C=Nc1ccc2c(c1)OCCO2,.,.,.,i,.,.,.,.
CCN(CC)C(=O)COc1ccc(-c2nnc(N3CCCCC3)c3ccccc23)cc1,-0.329,20.7,97.8,i,-2.91*,2.3,531*,181
CC(C)(C)n1nnnc1C(c1ccccc1)N1CCc2ccccc2C1 (configuration not stated),0.00983,13.9,88.0,i,-12.1*,-4.4,368*,211
CCOC(=O)C1=C(O)CCn2c1nc1ccccc12,0.0861,10.7,128.5,i,-2.32*,-2.8,640,233
Cc1nn(Cc2ccc(Cl)cc2)c(C)c1NC(=O)c1cc(-c2ccc3c(c2)OCO3)on1,-0.187,15.5,97.5,i,0.00934,6.5,.,.
Cc1csc2nc(CCNS(=O)(=O)c3ccc4c(c3)OCCO4)cn12,-1.15,11.5,98.6,i,-2.58*,-0.1,649,224
CCc1nnc(NS(=O)(=O)c2ccc(N=Cc3cc(Br)ccc3O)cc2)s1,.,.,.,i,.,.,.,.
O=C1c2ccc(Oc3ccc4c(c3)C(=O)N(c3ccccn3)C4=O)cc2C(=O)N1c1ccccn1,.,.,.,i,.,.,.,.
CSC1=NCCN1C(=O)c1ccc(S(=O)(=O)N2CCCC2)cc1,1.12,-7.6,95.6,i,0.00662,1.8,.,.
C=CCN1C(=O)C2C(C(=O)NC)C3C=CC2(O3)C1C(=O)NCc1ccc(OC)cc1 (configuration not stated),0.345,6.0,102.7,.,0.667,.,.,.
CCN1CCN(CCCOc2ccc(-c3ccccc3)cc2)CC1,-0.725,-4.5,97.4,i,-3.5*,9.0,197*,256
O=C(COc1ccc(Cl)cc1)N1CCN(c2ncccn2)CC1,0.101,8.0,84.6,i,0.00383,-0.6,.,.
Cc1ccc2nc(-c3ccc(C)c(NC(=O)c4cccc(Cl)c4)c3)oc2c1,.,.,.,i,.,.,.,.
Cc1cc(N2CCC(N(C)C3CCCC3)CC2)nc2cc(O)ccc12,-0.479,16.0,94.0,i,-0.69*,-2.6,579*,187
CCN(CC)CCOc1c(Br)ccc2c1sc1nc3n(c(=O)c12)CCC3,-0.0553,17.2,103.3,i,-11.2*,0.8,130*,229
Cc1cc(C)c2c(CN3CCN(Cc4ccc5c(c4)OCO5)CC3)cc(=O)oc2c1,-0.204,9.9,79.4,i,-10.3*,3.1,61.3*,299
CCN1CCCC1CNC(=O)c1cc2c(-c3ccc(Cl)cc3)nn(C)c2s1 (configuration not stated),0.325,12.0,82.9,i,-4.04*,1.6,430,200
O=C(Nc1nc(-c2cccs2)cs1)c1cccc2ccccc12,.,.,.,i,.,.,.,.
COC(=O)c1c(C)oc2cc(Br)c(OCC(=O)C(C)(C)C)cc12,0.0564,15.3,87.9,.,-1.88*,.,519,181
OC(CN1CCCCC1)CN(c1ccccc1)c1ccccc1 (configuration not stated),1.79,19.4,115.8,i,-21.7*,-12.0,77.7*,193
CCn1c(=N)n(CC(=O)c2ccc([N+](=O)[O-])cc2)c2ccccc21,.,.,.,i,.,.,.,.
CCN1CCCC1CNC(=O)c1cc2c(-c3cccc(OC)c3)nn(C)c2s1 (configuration not stated),0.3,18.1,81.7,i,-2.84*,-1.8,570,257
SMILES,M1 agonist,HEK293 NFkB inh,Her2 expr inh,BAP1 block,M1 antagonist,JNK3 blocker,M1 antag confirm,mGluR4 antag
Cc1ccc(/C=c2\sc3nc(-c4ccco4)nn3c2=O)o1,0.23,-6.5,49.1,i,0.711,-5.6,.,.
COc1cc2c(cc1OC)CN(Cc1ccc(OC)c(C)c1OC)CC2,-1.75,13.0,112.0,i,-3.39*,6.7,406*,274
Cc1ccc(C)c(N2C(=O)CC(N3CCN(Cc4ccc5c(c4)OCO5)CC3)C2=O)c1 (configuration not stated),-0.591,5.0,120.0,i,-2.93*,-1.1,542*,178
CCCc1cc(=O)oc2cc(OCc3ccccc3Cl)ccc12,.,.,.,i,.,.,.,.
CCOC(=O)c1cc(C)n(-c2c(C)n(C)n(-c3ccccc3)c2=O)c1C,-0.00495,3.7,99.8,i,-4.47*,6.5,430*,220
Cc1cccc(OCC(=O)Nc2ccc(Cl)cn2)c1,.,.,.,i,.,.,.,.
CCOc1ccc(N2C(=O)CC(SC(=NC)Nc3cccc(F)c3)C2=O)cc1 (configuration not stated),0.733,13.4,107.4,i,-0.449,3.8,.,.
CCn1c(=N)n(CC(=O)C23CC4CC(CC(C4)C2)C3)c2ccccc21,-1.77,0.4,86.3,i,-12.1*,-0.1,198*,259
Cc1ccccc1N1CCN(S(=O)(=O)c2ccc3oc(=O)ccc3c2)CC1,0.136,10.0,82.5,i,-3.33*,0.4,557,233
Nc1nnc(COc2ccc(Br)cc2)s1,.,.,.,i,.,.,.,.
CC(=O)N1CCC2(CC1)C(C#N)=C(N)Oc1n[nH]c(CSc3ccc(C)cc3)c12,-0.424,11.7,165.6,i,-2.38*,-1.5,676,127*
CCC(C)NS(=O)(=O)c1cccs1 (configuration not stated),0.886,13.7,99.6,i,-3.41*,-0.6,644,261
COc1cc2c(cc1OC)CN(Cc1cccs1)CC2,.,1.1,124.0,i,.,-5.7,.,.
CCOc1ccccc1C1C(C(N)=O)=C(C)Nc2nc(CCCO)nn21 (configuration not stated),-1.25,-8.8,99.4,i,-0.324,-2.1,.,.
